High-throughput results from PubChem BioAssay.
MrgX1 PAM = human MrgX1 positive allosteric modulation, primary screen. MrgX1-HEK293, Fluo-4 calcium flux, FDSS; hits give high values. actives 0.63% (n = 310,000). B-score at 10 µM;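 active means plate-corrected calcium response at least 3 library SD above typical, normal starting fluorescence, not activating the receptor alone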;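 further: compound read alongside a low EC10 to EC30 dose of BAM8-22 agonist; peak minus trough fluorescence over baseline measured at the second addition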
Target sequence (Q96LB2 whole entry, looked up): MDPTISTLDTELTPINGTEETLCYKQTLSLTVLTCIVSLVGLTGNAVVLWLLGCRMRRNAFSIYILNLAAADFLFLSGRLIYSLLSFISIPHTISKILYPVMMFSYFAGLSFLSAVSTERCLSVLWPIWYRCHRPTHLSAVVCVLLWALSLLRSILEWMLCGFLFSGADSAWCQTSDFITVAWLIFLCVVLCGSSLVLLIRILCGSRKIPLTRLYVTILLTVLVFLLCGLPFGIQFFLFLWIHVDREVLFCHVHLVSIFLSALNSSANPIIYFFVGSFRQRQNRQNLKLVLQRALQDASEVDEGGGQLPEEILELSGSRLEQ
MrgX1 agonist = agonists of human MrgX1 receptor. Q96LB2. MrgX1-HEK293 cells, Fluo-4 calcium fluorescence, agonist mode; hits give high values. B-score at 10 µM. actives 0.44% (n = 310,000);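 active means calcium response B-score plate-corrected fluorescence ratio at least 3 library SD, with starting fluorescence B-score inside 5 SD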
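times = overnight plating, then 30 min 37 °C plus 30 min room-temperature dye loading | assay system = stable human MrgX1 HEK293 cell line | input = fifteen thousand cells per well | signal = kinetic calcium dye fluorescence, Fluo-4 NW | dosing = compound delivered in addition one of three | read-out = B-scored fluorescence response ratio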
RGS4 pot = potentiators or activators of RGS4 | HEK293 M3R/inducible RGS4, carbachol calcium flux Fluo4; hits give low values | B-score at 10 µM | actives 0.92% (n = 310,000) | AID 463111;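 active means B-score of the integrated calcium signal more than 4 SD below the library mean, with starting fluorescence not abnormally high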;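 further: negative B-score means reduced calcium response which marks RGS4 activation or potentiation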
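Assay system: Inducible-RGS4 HEK293 cells carrying M3 receptor | Schedule: Compound preincubation 20 min at room temperature before agonist | Signal: Kinetic calcium fluorescence imaging with Fluo4-AM dye, 2 µM | Read-out basis: B score from integrated fluorescence ratio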
MrgX1 antag = human MrgX1 receptor antagonism, primary screen | AID 588676 | MRGX1-HEK293 calcium flux, Fluo-4, BAM8-22 antagonism; hits give low values | B-score at 10 µM | actives 1.3% (n = 310,000);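 active means calcium-response B-score plate-corrected more than 3 library SD below zero, starting fluorescence within 5 deviations, no agonist response on first addition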;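 further: peak minus trough fluorescence over baseline after final BAM8-22 challenge near maximal dose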
RGS4 block = inhibitors of human RGS4; HEK293 M3R/RGS4 inducible, Fluo-4 calcium flux; hits give high values; triggered by carbachol at its EC20; B-score at 10 µM; actives 0.45% (n = 310,000); AID 463165;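 active means B-score, a plate-corrected calcium signal, over three deviations above library mean, with baseline fluorescence within five deviations of library mean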;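 further: RGS4 expression induced by doxycycline in cells with stable M3 receptor; B-score is computed from the integrated fluorescence ratio over baseline after carbachol; higher B-score means a larger calcium signal and so more RGS4 inhibition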
Target sequence (P49798 whole entry, looked up): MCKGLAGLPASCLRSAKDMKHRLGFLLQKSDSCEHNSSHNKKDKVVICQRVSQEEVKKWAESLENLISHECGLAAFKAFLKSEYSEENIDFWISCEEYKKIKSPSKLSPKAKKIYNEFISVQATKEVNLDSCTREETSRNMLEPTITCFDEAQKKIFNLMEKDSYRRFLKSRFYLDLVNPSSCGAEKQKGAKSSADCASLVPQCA
MrgX1 antag conf = human MrgX1 receptor antagonism, re-confirmation screen | shares compounds with MrgX1 antag | MrgX1-HEK293, BAM8-22 calcium flux, Fluo-4; hits give low values | remaining BAM8-22 calcium response % of control (hits give low values), % at 10 µM | actives 19% (n = 2,300);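 active means remaining agonist calcium response no higher than 100% minus 3 SD of agonist-only control wells, with starting fluorescence near control levels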;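 further: agonist BAM8-22 given at a near maximal EC90 to ECmax level; peak minus minimum fluorescence divided by baseline after agonist addition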
HEK293 Ca flux = counter-screen for MrgX1 antagonists: effect in parental HEK293 cells; shares compounds with MrgX1 antag; actives 2% (n = 4,000); fluorescence ratio F(max-min)/F0 at 10 µM; Fluo-4 calcium fluorescence, FDSS; AID 624111;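 active means duplicate-averaged calcium fluorescence ratio at least three times the standard deviation of buffer wells, a nonspecific response in parental cells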
HEK293 Ca counter = MrgX1 allosteric activator counter-screen hit in parental HEK293 cells; shares compounds with MrgX1 antag; parental HEK293 calcium flux, Fluo-4 fluorescence ratio; hits give high values; fluorescence ratio F(max-min)/F0 at 10 µM; actives 0.4% (n = 4,000); AID 624114;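 active means calcium fluorescence ratio, averaged over duplicates, at least 3 SD of the buffer-well ratio, meaning a nonspecific response in receptor-free cells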;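 further: untransfected parental HEK293 lacking MrgX1 used as counterscreen for MrgX1 allosteric activators; fluorescence change taken during the second addition on a kinetic imager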
HEK293 Ca cntr2 = MrgX1 activator counter-screen hit in parental HEK293 cells. shares compounds with MrgX1 antag. Fluo-4 calcium fluorescence (FDSS); hits give high values. fluorescence ratio F(max-min)/F0 at 10 µM. actives 8.7% (n = 4,000);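 active means calcium fluorescence ratio at least three times the spread of buffer wells, meaning a non-specific response in parental cells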
* marks the source's active call; other numbers are inactive results; i = inactive; nt = no result shown. A selection: hits, their analogues and other compounds. The true share with any hit is near 3.5%.

SMILES	MrgX1 PAM	MrgX1 agonist	RGS4 pot	MrgX1 antag	RGS4 block	MrgX1 antag conf	HEK293 Ca flux	HEK293 Ca counter	HEK293 Ca cntr2
C=COC(=O)c1sc2nc(C)cc(C)c2c1N	i	i	i	i	i	nt	nt	nt	nt
CC1=NN(c2ccc([N+](=O)[O-])cc2)C(=O)/C1=C\N(C)C	i	i	i	i	i	nt	nt	nt	nt
O=C1c2ccccc2C(=O)N1CC(O)CN1CCOCC1 (stereo not drawn)	i	i	i	-5.2*	i	i	i	i	i
CCOC(=O)Nc1nc(C)c(C(=O)c2ccc(Cl)cc2)s1	i	i	i	i	i	nt	nt	nt	nt
Cc1ccc(CC(=O)NCc2ccc(F)cc2)cc1	i	i	i	-5*	i	i	i	i	i
Cc1c(NC(=S)NC(=O)c2sc3ccccc3c2Cl)cccc1C(=O)O	i	i	i	i	i	nt	nt	nt	nt
CCOc1ccc(S(=O)(=O)Nc2ccc(S(=O)(=O)N3CCCCC3)cc2)cc1	i	i	i	-5.3*	i	i	i	i	i
CCC(CO)(CO)N(CC(=O)Nc1ccc(OC)cc1)CC(=O)Nc1ccc(OC)cc1	i	i	i	i	i	nt	nt	nt	nt
CCOCCn1c(CN2CCN(c3ccccc3)CC2)nc2c1c(=O)n(C)c(=O)n2C	i	i	i	-7.4*	i	i	i	i	i
CC1(C)Cc2nc(N3CCOCC3)c(C#N)cc2CO1	i	i	i	-6.1*	i	i	i	i	i
O=C(CSc1nc2scc(-c3ccccc3)c2c(=O)[nH]1)N1CCOCC1	i	i	i	-9.1*	i	i	i	i	i
Cc1ccc(-n2[nH]c(C)c(C=Nc3ccc(S(=O)(=O)Nc4nccs4)cc3)c2=O)cc1	i	i	i	i	i	nt	nt	nt	nt
O=C(NC1CCCc2c1cnn2-c1ccccc1F)c1ccccc1N1CCOCC1 (stereo not drawn)	i	i	i	i	i	nt	nt	nt	nt
CC(C)(C)c1ccc(OCCCN2CCCC2)cc1	i	i	i	i	i	nt	nt	nt	nt
NC(=O)C1CCN(CC(=O)Nc2cccc(C(=O)Nc3cccc(C(F)(F)F)c3)c2)CC1	i	i	i	-7*	i	84%*	i	i	i
O=C(NCN1C(=O)C2C3C=CC(C3)C2C1=O)Nc1nncs1 (stereo not drawn)	i	i	i	-4.6*	i	85%*	i	i	i
COC(=O)CCC(=O)Nc1cccc(Cl)c1	i	i	i	-5.4*	i	84%*	i	i	i
CCOC(=O)c1sc2nc(NC(=O)C(C)(C)C)sc2c1C	i	i	i	-5.1*	i	79%*	i	i	i
COc1ccccc1-c1cn[nH]c1-c1ccc(OCc2ccccc2)cc1O	i	i	i	i	i	nt	nt	nt	nt
CN(c1ccccc1)S(=O)(=O)c1ccc(NC(=O)c2nc(S(C)(=O)=O)ncc2Cl)cc1	i	i	i	-5.7*	i	i	i	i	i
COc1ccc(-c2cc(OC)c3c(C)oc(C)c3c(=O)c2)cc1OC	i	i	i	i	i	nt	nt	nt	nt
Cc1cc(C(=O)NCc2ccccc2Br)no1	i	i	i	i	i	nt	nt	nt	nt
O=C(Nc1cccc2c1CCCC2)c1ccncc1	i	i	i	-8.5*	i	i	i	i	i
CCOc1ccccc1Nc1ncccc1C(=O)O	i	i	i	i	i	nt	nt	nt	nt
CN1CCN(CC/C=C2/c3ccccc3Sc3ccc(S(=O)(=O)N(C)C)cc32)CC1	i	i	i	i	i	nt	nt	nt	nt
SMILES	MrgX1 PAM	MrgX1 agonist	RGS4 pot	MrgX1 antag	RGS4 block	MrgX1 antag conf	HEK293 Ca flux	HEK293 Ca counter	HEK293 Ca cntr2
COc1cc2[nH]c(=S)n(NC(=O)CC(C)C)c(=O)c2cc1OC	i	i	i	i	i	nt	nt	nt	nt
CCOC(=O)c1ccc(S(=O)(=O)N2CC(=O)Nc3ccccc32)cc1	i	i	i	i	i	nt	nt	nt	nt
COCc1cc(N2CCN(c3ccccc3F)CC2)nc(-c2ccccc2)n1	i	i	i	i	i	nt	nt	nt	nt
COc1cc(C)c(NC(=S)Nc2ccc(Cl)c(Cl)c2)cc1OC	i	i	i	-5.3*	i	66%*	i	i	i
Cc1ccccc1N(C(=O)Cc1c[nH]c2ccccc12)C(C(=O)NC1CCCCC1)c1ccco1 (stereo not drawn)	i	i	i	-16*	i	i	i	i	i
O=C(OCn1nnc2ccccc2c1=O)C1CCCCC1	i	i	i	-10*	i	i	i	i	i
COc1ccc2c(c1)c(=O)c(C(=O)c1ccc(C)cc1)cn2CC(=O)Nc1ccc(F)cc1	i	i	i	i	i	nt	nt	nt	nt
COCCn1c(SCC(=O)N2CC(=O)Nc3ccccc32)nnc1-c1ccoc1C	i	i	i	-11*	i	i	i	i	i
Cc1sc2nc(SCC(=O)N3CCCCC3)[nH]c(=O)c2c1C	i	i	i	-7.3*	i	i	i	i	i
Cc1ccc(S(=O)(=O)N2CCOC2CNC(=O)C(=O)NCc2ccc(Cl)cc2)cc1 (stereo not drawn)	i	i	i	i	i	nt	nt	nt	nt
CC(OC(=O)COc1cccc2c1OC(C)(C)C2)C(=O)Nc1ccc(S(N)(=O)=O)cc1 (stereo not drawn)	i	i	i	-5.4*	i	i	i	i	i
CCc1c(C)nc(SCC(N)=O)c(C#N)c1C	i	i	i	-5.7*	i	i	i	i	i
COc1cc(NC(=O)CCN2CCN(c3ccccc3F)CC2)cc(OC)c1	i	i	i	-4.8*	i	i	i	i	i
